In paper PMC4550085 (Chemical communications (Cambridge, England), 2015):

Tests used:
HeLa cells [1] = experiment: FACS analysis of cytosolic delivery of NF-labelled CPPs; type: cell-based; conditions: 2 h; for Cytosolic delivery (MFI^NF, %): relative to Tat (100%), 5 µM NF-labelled peptide; for cytosolic delivery efficiency relative to Tat: 5 µM NF-labelled peptides
Procedure, shortened: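 HeLa cells were exposed for 2 h to 5 µM naphthofluorescein-labelled peptide and analysed by FACS with excitation at 633 nm. Background fluorescence was subtracted from the mean fluorescence intensity (MFI). Values are relative to the Tat conjugate (100%) and are mean ± SD of three independent experiments.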

HeLa cells [2] = experiment: Endosomal escape efficiency calculated from NF and Rho MFI; type: cell-based; conditions: for Endosomal escape efficiency (γ, %): relative to Tat (100%), calculated from MFI^NF/MFI^Rho; for endosomal escape efficiency relative to Tat: γ=(MFI NF/MFI Rho)/(MFI Tat NF/MFI Tat Rho), HeLa cells, 5 µM
HeLa cells [3] = experiment: Live-cell confocal microscopy of labelled CPPs; type: cell-based; conditions: 5 µM for 2 h
HeLa cells [4] = experiment: FACS analysis of total cellular uptake of Rho-labelled CPPs; type: cell-based; conditions: for Total cellular uptake (MFI^Rho, %): relative to Tat (100%), 5 µM Rho-labelled peptide, 2 h
Procedure, shortened: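 Total uptake: HeLa cells were treated for 2 h with 5 µM rhodamine-labelled peptide and analysed by FACS with excitation at 561 nm. MFI was background-subtracted. Values are relative to the Tat conjugate (100%) and are mean ± SD of three independent experiments.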

[5] = cited from earlier work
HeLa cells [6] = experiment: MTT cytotoxicity assay; type: cell-based; conditions: up to 25 µM concentration
[7] = previously shown; cited from earlier work
[8] = pH titration of fluorescence intensity of the dyes and CPP-dye adducts; type: physicochemical

Row | Substance | Cytosolic delivery (MFI^NF, %) (HeLa cells [1]) [%] | Endosomal escape efficiency (γ, %) (HeLa cells [2]) [%] | intracellular fluorescence pattern (HeLa cells [3]) | Total cellular uptake (MFI^Rho, %) (HeLa cells [4]) [%] | cytosolic delivery efficiency relative to Tat, pCAP-based assay [5] [fold] | cytosolic delivery efficiency relative to Tat (HeLa cells [1]) | endosomal escape efficiency relative to Tat (HeLa cells [2]) [fold] | cytotoxicity, MTT assay (HeLa cells [6]) | total cellular uptake relative to Tat (HeLa cells [4]; 5 µM Rho-labelled peptides) [fold] | cytosolic delivery efficiency relative to Tat and R9 [7] | pH profile of CPP-dye adduct compared with the unmodified dye ([8]; dye attached to the glutamine side chain of cFΦR4, pH titration) | change in fluorescence intensity with pH ([8]; pH range of 5–10, Ex/Em 545/590 nm)
1 | YGRKKRRQRRR [Tat] | 100 | 100 | diffuse fluorescence in both cytoplasmic and nuclear regions | 100 | – | – | – | – | – | – | – | –
2 | cyclo(FΦRRRRQ) (head to tail) [cFΦR4] | 1006 | 433 | – | – | 12 | ~ 10 fold | 4.3 | Neither peptide showed any significant toxicity | 2.3 | 4–12 fold | essentially identical pH profiles | –
3 | nonaarginine [R9] | 197 | 173 | diffuse fluorescence in both cytoplasmic and nuclear regions | 114 | 3 | ~ 2 fold | 1.7 | – | – | – | – | –
4 | rhodamine | – | – | – | – | – | – | – | – | – | – | – | no significant change in fluorescence intensity
